{"source": "ChEMBL document CHEMBL1255303", "about": "“In vitro and in vivo antifungal activities of T-2307, a novel arylamidine” (2008)", "type_in_all_cases": "functional", "key": {"Aspergillus terreus": {"test_system": "Aspergillus terreus", "experiment": "Antifungal activity against Aspergillus terreus NBRC 33026 after 48 hrs by broth microdilution method", "settings": "NBRC 33026, 48 h", "how_it_was_run": "(§1)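 CLSI M27-A2 (yeasts) / M38-A (moulds) broth microdilution in RPMI 1640 buffered to pH 7.0 with 0.165 M MOPS. Malassezia furfur got the same medium supplemented with glucose, bile salts, glycerol, glycerol monostearate and Tween 20. Final inoculum 0.65 × 10^3–2.5 × 10^3 CFU/ml for yeasts and 0.87 × 10^4–3.8 × 10^4 CFU/ml for filamentous fungi. Incubation at 35°C except M. racemosus and F. solani, which were held at 30°C.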"}, "Cryptococcus neoformans [1]": {"test_system": "Cryptococcus neoformans", "experiment": "Antifungal activity against Cryptococcus neoformans TIMM 0354 after 72 hrs by broth microdilution method", "settings": "TIMM 0354, 72 h", "how_it_was_run": "(§2)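 CLSI M27-A2 (yeasts) or M38-A (A. fumigatus) broth microdilution in RPMI 1640 buffered to pH 7.0 with 0.165 M MOPS. Final inocula were 0.65–2.5 × 10^3 CFU/ml for yeasts and 0.87–3.8 × 10^4 CFU/ml for filamentous fungi. Incubation was at 35°C for about 48 h (72 h for C. neoformans). MIC was the lowest concentration giving a prominent (~50%) turbidity drop versus growth control; amphotericin B required complete inhibition.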"}, "Candida albicans [2]": {"test_system": "Candida albicans", "experiment": "Antifungal activity against Candida albicans ATCC 24433 after 48 hrs by broth microdilution method", "settings": "ATCC 24433, 48 h", "how_it_was_run": "as §2"}, "Candida tropicalis [3]": {"test_system": "Candida tropicalis", "experiment": "Antifungal activity against Candida tropicalis clinical isolates after 48 hrs by broth microdilution method", "how_it_was_run": "(§3)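 Clinical isolates from Japanese hospitals or culture collections were tested by broth microdilution in RPMI 1640-MOPS. Inoculum was 0.57 × 10^3–2.5 × 10^3 CFU/ml for yeasts and 0.4 × 10^4–3.3 × 10^4 CFU/ml for filamentous fungi. Incubation was at 35°C for about 48 h, or 72 h where footnoted. Results were summarised as MIC range, MIC50 and MIC90.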"}, "Candida parapsilosis [4]": {"test_system": "Candida parapsilosis", "experiment": "Antifungal activity against Candida parapsilosis NBRC 10219 after 48 hrs by broth microdilution method", "settings": "Lodderomyces parapsilosis, NBRC 10219, 48 h", "how_it_was_run": "as §2"}, "Candida albicans [5]": {"test_system": "Candida albicans", "experiment": "Antifungal activity against Candida albicans clinical isolates after 48 hrs by broth microdilution method", "how_it_was_run": "as §3"}, "Trichophyton rubrum": {"test_system": "Trichophyton rubrum", "experiment": "Antifungal activity against Trichophyton rubrum NBRC 5467 after 72 hrs by broth microdilution method", "settings": "NBRC 5467, 72 h", "how_it_was_run": "as §1"}, "Saccharomyces cerevisiae": {"test_system": "Saccharomyces cerevisiae", "experiment": "Antifungal activity against Saccharomyces cerevisiae ATCC 24657 after 48 hrs by broth microdilution method", "settings": "ATCC 24657, 48 h", "how_it_was_run": "as §1"}, "Cryptococcus neoformans [6]": {"test_system": "Cryptococcus neoformans", "experiment": "Antifungal activity against Cryptococcus neoformans ATCC 90112 after 72 hrs by broth microdilution method", "settings": "ATCC 90112, 72 h", "how_it_was_run": "as §2"}, "Aspergillus flavus": {"test_system": "Aspergillus flavus", "experiment": "Antifungal activity against Aspergillus flavus NBRC 6343 after 48 hrs by broth microdilution method", "settings": "NBRC 6343, 48 h", "how_it_was_run": "as §1"}, "Candida albicans [7]": {"test_system": "Candida albicans", "experiment": "Antifungal activity against Candida albicans ATCC 90028 after 48 hrs by broth microdilution method", "settings": "ATCC 90028, 48 h", "how_it_was_run": "as §1"}, "Mucor racemosus": {"test_system": "Mucor racemosus", "experiment": "Antifungal activity against Mucor racemosus NBRC5403 after 24 hrs by broth microdilution method", "settings": "NBRC5403, 24 h"}, "Pichia kudriavzevii": {"test_system": "Pichia kudriavzevii", "experiment": "Antifungal activity against Candida krusei IFO 0584 after 48 hrs by broth microdilution method", "settings": "IFO 0584, 48 h", "how_it_was_run": "as §1"}, "Candida albicans [8]": {"test_system": "Candida albicans", "experiment": "Antifungal activity against Candida albicans ATCC MYA-1003 after 47 hrs by broth microdilution method", "settings": "ATCC MYA-1003, 47 h", "how_it_was_run": "(§4)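 Fluconazole-resistant or susceptible-dose-dependent ATCC C. albicans strains were tested by CLSI M27-A2 broth microdilution in RPMI 1640–0.165 M MOPS, pH 7.0, with a final inoculum of 1.1–1.5 × 10^3 CFU/ml at 35°C for about 47 h. MIC was the lowest concentration with a prominent (~50%) turbidity decrease relative to growth control; amphotericin B was read at complete inhibition.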"}, "Candida albicans [9]": {"test_system": "Candida albicans", "experiment": "Antifungal activity against Candida albicans ATCC 64124 after 47 hrs by broth microdilution method", "settings": "ATCC 64124, 47 h", "how_it_was_run": "as §4"}, "Aspergillus fumigatus [10]": {"test_system": "Aspergillus fumigatus", "experiment": "Antifungal activity against Aspergillus fumigatus ATCC 16424 after 48 hrs by broth microdilution method", "settings": "ATCC 16424, 48 h", "how_it_was_run": "as §2"}, "Scedosporium boydii": {"test_system": "Scedosporium boydii", "experiment": "Antifungal activity against Pseudallescheria boydii NBRC 32229 after 72 hrs by broth microdilution method", "settings": "NBRC 32229, 72 h", "how_it_was_run": "as §1"}, "Aspergillus fumigatus [11]": {"test_system": "Aspergillus fumigatus", "experiment": "Antifungal activity against Aspergillus fumigatus IFM 46895 after 48 hrs by broth microdilution method", "settings": "IFM 46895, 48 h", "how_it_was_run": "as §1"}, "Nakaseomyces glabratus": {"test_system": "Nakaseomyces glabratus", "experiment": "Antifungal activity against Candida glabrata clinical isolates after 48 hrs by broth microdilution method", "how_it_was_run": "as §3"}, "Candida parapsilosis [12]": {"test_system": "Candida parapsilosis", "experiment": "Antifungal activity against Candida parapsilosis clinical isolates after 48 hrs by broth microdilution method", "settings": "Lodderomyces parapsilosis", "how_it_was_run": "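Japanese hospital Candida isolates were tested by CLSI M27-A2 broth microdilution in RPMI 1640–MOPS, pH 7.0, with inocula of 0.57–2.5 × 10^3 CFU/ml at 35°C for about 48 h. Inocula came from 24-h potato dextrose agar cultures. MIC was the lowest concentration with about 50% turbidity reduction versus growth control (complete inhibition for amphotericin B). Range, MIC50 and MIC90 were reported.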"}, "Candida tropicalis [13]": {"test_system": "Candida tropicalis", "experiment": "Antifungal activity against Candida tropicalis IFO 1400 after 48 hrs by broth microdilution method", "settings": "IFO 1400, 48 h", "how_it_was_run": "as §1"}, "Lichtheimia corymbifera": {"test_system": "Lichtheimia corymbifera", "experiment": "Antifungal activity against Absidia corymbifera NBRC 4009 after 24 hrs by broth microdilution method", "settings": "NBRC 4009, 24 h", "how_it_was_run": "as §1"}, "Cryptococcus neoformans [14]": {"test_system": "Cryptococcus neoformans", "experiment": "Antifungal activity against Cryptococcus neoformans clinical isolates after 72 hrs by broth microdilution method", "how_it_was_run": "as §3"}, "[15]": {"test_system": "Meyerozyma guilliermondii", "experiment": "Antifungal activity against Candida guilliermondii clinical isolates after 48 hrs by broth microdilution method", "how_it_was_run": "as §3"}, "Fusarium solani": {"test_system": "Fusarium solani", "experiment": "Antifungal activity against Fusarium solani IFO 31093 after 48 hrs by broth microdilution method", "settings": "IFO 31093, 48 h", "how_it_was_run": "as §1"}}}
{"compound": "N=C(N)c1ccc(OCCCC2CCN(CCCOc3ccc(C(=N)N)cc3)CC2)cc1", "values": [{"measurement": "MFC", "setting": "Aspergillus terreus", "value": 4, "unit": "µg/mL"}, {"measurement": "MIC", "setting": "Aspergillus terreus", "value": 0.125, "unit": "µg/mL"}, {"measurement": "MFC", "setting": "Cryptococcus neoformans [1]", "value": 0.0156, "unit": "µg/mL"}, {"measurement": "MIC", "setting": "Cryptococcus neoformans [1]", "value": 0.0039, "unit": "µg/mL"}, {"measurement": "MFC", "setting": "Candida albicans [2]", "value": "> 64", "unit": "µg/mL"}, {"measurement": "MIC", "setting": "Candida albicans [2]", "value": 0.001, "unit": "µg/mL"}, {"measurement": "MIC50", "setting": "Candida tropicalis [3]", "value": 0.0005, "unit": "µg/mL"}, {"measurement": "MIC90", "setting": "Candida tropicalis [3]", "value": 0.0005, "unit": "µg/mL"}, {"measurement": "MFC", "setting": "Candida parapsilosis [4]", "value": "> 64", "unit": "µg/mL"}, {"measurement": "MIC", "setting": "Candida parapsilosis [4]", "value": 0.001, "unit": "µg/mL"}, {"measurement": "MIC50", "setting": "Candida albicans [5]", "value": 0.0005, "unit": "µg/mL"}, {"measurement": "MIC90", "setting": "Candida albicans [5]", "value": 0.002, "unit": "µg/mL"}, {"measurement": "MFC", "setting": "Trichophyton rubrum", "value": "> 64", "unit": "µg/mL"}, {"measurement": "MIC", "setting": "Trichophyton rubrum", "value": 2, "unit": "µg/mL"}, {"measurement": "MFC", "setting": "Saccharomyces cerevisiae", "value": "> 64", "unit": "µg/mL"}, {"measurement": "MIC", "setting": "Saccharomyces cerevisiae", "value": "> 64", "unit": "µg/mL"}, {"measurement": "MFC", "setting": "Cryptococcus neoformans [6]", "value": 0.0313, "unit": "µg/mL"}, {"measurement": "MIC", "setting": "Cryptococcus neoformans [6]", "value": 0.0078, "unit": "µg/mL"}, {"measurement": "MFC", "setting": "Aspergillus flavus", "value": 8, "unit": "µg/mL"}, {"measurement": "MIC", "setting": "Aspergillus flavus", "value": 0.5, "unit": "µg/mL"}, {"measurement": "MFC", "setting": "Candida albicans [7]", "value": "> 64", "unit": "µg/mL"}, {"measurement": "MIC", "setting": "Candida albicans [7]", "value": 0.001, "unit": "µg/mL"}, {"measurement": "MFC", "setting": "Mucor racemosus", "value": "> 64", "unit": "µg/mL"}, {"measurement": "MIC", "setting": "Mucor racemosus", "value": 2, "unit": "µg/mL"}, {"measurement": "MFC", "setting": "Pichia kudriavzevii", "value": 0.002, "unit": "µg/mL"}, {"measurement": "MIC", "setting": "Pichia kudriavzevii", "value": 0.001, "unit": "µg/mL"}, {"measurement": "MIC", "setting": "Candida albicans [8]", "value": 0.001, "unit": "µg/mL"}, {"measurement": "MIC", "setting": "Candida albicans [9]", "value": 0.001, "unit": "µg/mL"}, {"measurement": "MFC", "setting": "Aspergillus fumigatus [10]", "value": "> 64", "unit": "µg/mL"}, {"measurement": "MIC", "setting": "Aspergillus fumigatus [10]", "value": 0.125, "unit": "µg/mL"}, {"measurement": "MFC", "setting": "Scedosporium boydii", "value": "> 64", "unit": "µg/mL"}, {"measurement": "MIC", "setting": "Scedosporium boydii", "value": 4, "unit": "µg/mL"}, {"measurement": "MFC", "setting": "Aspergillus fumigatus [11]", "value": "> 64", "unit": "µg/mL"}, {"measurement": "MIC", "setting": "Aspergillus fumigatus [11]", "value": 0.0625, "unit": "µg/mL"}, {"measurement": "MIC", "setting": "Nakaseomyces glabratus", "value": 0.0039, "unit": "µg/mL"}, {"measurement": "MIC50", "setting": "Nakaseomyces glabratus", "value": 0.0039, "unit": "µg/mL"}, {"measurement": "MIC90", "setting": "Nakaseomyces glabratus", "value": 0.0078, "unit": "µg/mL"}, {"measurement": "MIC50", "setting": "Candida parapsilosis [12]", "value": 0.0005, "unit": "µg/mL"}, {"measurement": "MIC90", "setting": "Candida parapsilosis [12]", "value": 0.0005, "unit": "µg/mL"}, {"measurement": "MFC", "setting": "Candida tropicalis [13]", "value": 4, "unit": "µg/mL"}, {"measurement": "MIC", "setting": "Candida tropicalis [13]", "value": 0.0005, "unit": "µg/mL"}, {"measurement": "MFC", "setting": "Lichtheimia corymbifera", "value": "> 64", "unit": "µg/mL"}, {"measurement": "MIC", "setting": "Lichtheimia corymbifera", "value": 0.5, "unit": "µg/mL"}, {"measurement": "MIC50", "setting": "Cryptococcus neoformans [14]", "value": 0.0156, "unit": "µg/mL"}, {"measurement": "MIC90", "setting": "Cryptococcus neoformans [14]", "value": 0.0313, "unit": "µg/mL"}, {"measurement": "MIC50", "setting": "[15]", "value": 0.002, "unit": "µg/mL"}, {"measurement": "MIC90", "setting": "[15]", "value": 0.0039, "unit": "µg/mL"}, {"measurement": "MFC", "setting": "Fusarium solani", "value": "> 64", "unit": "µg/mL"}, {"measurement": "MIC", "setting": "Fusarium solani", "value": 0.125, "unit": "µg/mL"}]}
